Assay results published in the array DNA melting data of Ke et al. (doi:10.1101/2024.01.08.574731).

Assays:
[1] = folding enthalpy; higher = less favourable; fluorescence melt of hairpins on a sequencing array, two-state fit; conditions: sodium 0.088 M
In short: (§1)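 To match UV melts, fitted temperatures were raised by 9.35 °C. These fits were bootstrapped two-state models that gave melting temperature and folding enthalpy, combined by inverse variance over four replicates. The input was normalised Cy3 fluorescence of library hairpins with annealed Cy3 and quencher oligos on a sequenced MiSeq flow cell, imaged in 50 mM Na-HEPES pH 8.0, 25 mM NaCl in 2.5 °C steps up to 60 °C.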

[2] = melting temperature; fluorescence melt of hairpins on a sequencing array, two-state fit, raised by 9.35 °C to match UV melts; conditions: sodium 0.088 M
In short: as §1

Sequence | folding enthalpy [1] | Tm [2]
GTCGCATCGAAAGATGAC (((..(((....)))))) | -13.4 kcal/mol | 28.9 °C
GATCGATAGTCGATC ((((((...)))))) | -30.3 kcal/mol | 48.7 °C
GCATATCGAAAGATTTGC (((.(((....))).))) | -37 kcal/mol | 46.8 °C
GTCCTCCCGAAAGGGGAC (((..(((....)))))) | -14.3 kcal/mol | 44.8 °C
GGGGCGGGAAACCGCCTC (.(((((....))))).) | -12 kcal/mol | 60.5 °C
GATCCACGAAAGTGCATC (((.(((....))).))) | -16.1 kcal/mol | 32.8 °C
GATCTGTGAGCAGATC ((((((....)))))) | -40 kcal/mol | 55 °C
GGCGCCGCGAAAGCGGCC (((..(((....)))))) | -5.39 kcal/mol | 49.1 °C
GCAATTCGAAAGAATGC (((.(((....)))))) | -29.3 kcal/mol | 48.1 °C
GCATTCGGAAACAAATGC (((((.(....).))))) | -28.9 kcal/mol | 38 °C
GCACTTCGAAAGAATGC (((.(((....)))))) | -31.2 kcal/mol | 41.5 °C
GCACTCGAAAGAGTGTGC ((((((....)))..))) | -20.1 kcal/mol | 63.8 °C
GCTTCGCGAAAGCGCAGC (((.(((....))).))) | -30.7 kcal/mol | 54.1 °C
CCATCGAAAGATGG (((((....))))) | -23.3 kcal/mol | 60.5 °C
GAGGTAGGAAACTACCTC (((((((....))))))) | -37.2 kcal/mol | 60 °C
GTTGACGAAAGTCTGAAC ((((((....)))..))) | -11.5 kcal/mol | 25.1 °C
GATCATAACTATGATC ((((((....)))))) | -35.8 kcal/mol | 48 °C
GTGGACGAAAGTCCCCAC ((((((....)))..))) | -8.05 kcal/mol | 37.2 °C
GGAGGCGAAAGCCGCTCC ((((((....)))..))) | -9.69 kcal/mol | 49.2 °C

Sequence | folding enthalpy [1] | Tm [2]
GATCAGTTTCCTGATC ((((((....)))))) | -35 kcal/mol | 50.9 °C
GTTAGCGGAAACACTAAC (((((.(....).))))) | -30.3 kcal/mol | 36.6 °C
GCCACGCGAAAGCATAGC ((.(.((....)).).)) | -9.06 kcal/mol | 26.7 °C
CGCGGAACGATCCGCG ((((((....)))))) | -31.8 kcal/mol | 67.6 °C
GATCACAAATGTGATC ((((((....)))))) | -33.4 kcal/mol | 55.5 °C
GAACATGGAAACATGTTC (((((((....))))))) | -43.3 kcal/mol | 56.2 °C
GATCTGGGGCCAGATC ((((((....)))))) | -47.6 kcal/mol | 50.5 °C
GAGTAACCGAAAGGTCTC (((..(((....)))))) | -16.7 kcal/mol | 33.2 °C
GCCTCGCGAAAGCAGGGC (((..((....))..))) | -20.6 kcal/mol | 60.8 °C
GCGGCCTCGAAAGAGCGC (((..(((....)))))) | -25.6 kcal/mol | 52.7 °C
GCTATGCGAAAGCCTCGC ((.(.((....)).).)) | -11.5 kcal/mol | 32.2 °C
GTGTTAGGAAACTAACAC (((((((....))))))) | -42.1 kcal/mol | 57.8 °C
GATCTGGCCCCAGATC ((((((....)))))) | -49.3 kcal/mol | 52.9 °C
GAAAGGCCGAAAGGCTTC (((..(((....)))))) | -8.26 kcal/mol | 28.5 °C
GCCTCTGGAAACAGGGGC (((.(((....))).))) | -45.3 kcal/mol | 57.4 °C
GTCCGCGAAAGCGAGGAC ((((((....)))..))) | -21 kcal/mol | 54.9 °C
GCGAGCTTCGC ((((...)))) | -18.5 kcal/mol | 49 °C
GGTATCGGAAACGACACC (((.(((....))).))) | -30.7 kcal/mol | 43.4 °C
GCCCCCGGAAACGAGGGC ((((.((....)).)))) | -28.1 kcal/mol | 56 °C
